Among the data in ChEMBL document CHEMBL3576833, “Design and Synthesis of Acetylenyl Benzamide Derivatives as Novel Glucokinase Activators for the Treatment of T2DM” (ACS Med Chem Lett, 2015) are Activity and fold change (FC) values, retold here.

Activity calls are given as the source filed them. The calls are words filed in the database; no cut-off is given here.

Experiment [1] has as its target T1, Hexokinase-4 (Homo sapiens) (UniProt P35557).
T1 sequence (whole entry): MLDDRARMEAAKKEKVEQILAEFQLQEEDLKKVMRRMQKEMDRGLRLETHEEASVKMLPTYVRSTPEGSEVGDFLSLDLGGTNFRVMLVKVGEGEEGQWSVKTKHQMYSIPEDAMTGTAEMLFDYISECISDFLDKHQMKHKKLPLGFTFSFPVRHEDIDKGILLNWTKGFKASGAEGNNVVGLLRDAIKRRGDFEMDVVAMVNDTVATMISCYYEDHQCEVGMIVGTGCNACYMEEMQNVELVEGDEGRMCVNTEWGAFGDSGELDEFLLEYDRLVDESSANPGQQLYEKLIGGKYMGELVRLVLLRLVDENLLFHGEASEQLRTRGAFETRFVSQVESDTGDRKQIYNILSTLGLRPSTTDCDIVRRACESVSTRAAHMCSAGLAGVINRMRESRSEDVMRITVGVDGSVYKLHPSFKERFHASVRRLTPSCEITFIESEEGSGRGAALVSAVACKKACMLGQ
Briefly: Activation of recombinant human pancreatic glucokinase using 10 mM glucose as substrate assessed as enzyme half maximal saturation concentration at 1 uM by G6PDH coupled assay.

The target in experiment [2] is T2, Hexokinase-4 (Rattus norvegicus) (UniProt P17712).
T2 sequence (whole entry): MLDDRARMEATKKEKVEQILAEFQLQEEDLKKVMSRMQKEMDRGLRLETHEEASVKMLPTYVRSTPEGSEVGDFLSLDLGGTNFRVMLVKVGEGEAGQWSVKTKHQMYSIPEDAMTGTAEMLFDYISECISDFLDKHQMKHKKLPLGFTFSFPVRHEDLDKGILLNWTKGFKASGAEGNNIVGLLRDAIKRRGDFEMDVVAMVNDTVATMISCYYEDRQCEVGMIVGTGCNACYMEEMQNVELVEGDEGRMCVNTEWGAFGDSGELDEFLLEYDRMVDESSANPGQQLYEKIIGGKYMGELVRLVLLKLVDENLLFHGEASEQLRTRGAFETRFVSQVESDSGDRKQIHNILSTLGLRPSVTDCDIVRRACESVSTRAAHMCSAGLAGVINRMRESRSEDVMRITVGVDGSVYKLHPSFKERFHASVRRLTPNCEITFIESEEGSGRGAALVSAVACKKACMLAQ
Briefly: Activation of glucokinase in rat primary hepatocytes assessed as increase in 5.6 mM 2-deoxy-D-[3H]-glucose uptake after 4 hrs by scintillation counting analysis relative to control. The following applies: Hepatocyte. The class given is cell-based. The gist of the method:
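Rat primary hepatocytes; uptake measured under glucose stimulation, with glucose raised from 0 mM to 5.6 mM; activity expressed as fold increase in glucose uptake.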

In experiment [3] the test system is Mus musculus. Briefly: Antidiabetic activity in po dosed C57BL/6J mouse assessed as blood glucose lowering effect administered 30 mins prior to glucose challenge measured over 180 mins by OGTT. The format is functional, organism-based. The gist of the method: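 Oral glucose tolerance test in C57BL/6J mice with oral dosing. Blood glucose was followed after the glucose challenge, and the result was expressed as the % reduction in blood glucose AUC.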

Experiment [4] concerns the target T3, Hexokinase-1 (Homo sapiens) (UniProt P19367).
T3 sequence (whole entry): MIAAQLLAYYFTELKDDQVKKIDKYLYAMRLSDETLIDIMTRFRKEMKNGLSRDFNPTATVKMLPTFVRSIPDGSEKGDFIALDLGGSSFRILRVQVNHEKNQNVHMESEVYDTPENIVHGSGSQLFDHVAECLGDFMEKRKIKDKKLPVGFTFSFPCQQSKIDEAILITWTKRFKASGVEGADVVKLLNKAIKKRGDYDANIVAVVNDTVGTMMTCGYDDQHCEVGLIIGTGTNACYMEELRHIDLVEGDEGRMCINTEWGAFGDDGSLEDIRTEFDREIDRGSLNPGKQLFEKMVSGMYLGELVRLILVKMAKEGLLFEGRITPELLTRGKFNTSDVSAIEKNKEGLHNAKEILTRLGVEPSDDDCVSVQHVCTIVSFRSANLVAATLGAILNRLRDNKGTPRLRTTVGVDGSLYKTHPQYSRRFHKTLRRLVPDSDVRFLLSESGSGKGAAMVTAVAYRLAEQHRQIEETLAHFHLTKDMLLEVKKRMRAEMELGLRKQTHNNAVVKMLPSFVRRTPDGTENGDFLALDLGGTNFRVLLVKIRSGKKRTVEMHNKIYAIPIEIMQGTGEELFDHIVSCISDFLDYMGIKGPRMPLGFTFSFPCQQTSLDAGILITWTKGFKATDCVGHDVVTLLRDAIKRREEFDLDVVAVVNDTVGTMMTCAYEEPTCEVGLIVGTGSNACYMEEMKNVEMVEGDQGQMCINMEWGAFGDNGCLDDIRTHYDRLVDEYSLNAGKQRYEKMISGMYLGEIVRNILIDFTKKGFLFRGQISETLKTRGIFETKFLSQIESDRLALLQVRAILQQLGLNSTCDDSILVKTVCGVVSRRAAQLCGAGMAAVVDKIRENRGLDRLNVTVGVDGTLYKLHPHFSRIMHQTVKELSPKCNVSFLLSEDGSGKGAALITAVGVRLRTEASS
Briefly: Effect on hexokinase-1 (unknown origin).

Experiment [5] has as its target T4, Hexokinase-2 (Homo sapiens) (UniProt P52789).
T4 sequence (whole entry): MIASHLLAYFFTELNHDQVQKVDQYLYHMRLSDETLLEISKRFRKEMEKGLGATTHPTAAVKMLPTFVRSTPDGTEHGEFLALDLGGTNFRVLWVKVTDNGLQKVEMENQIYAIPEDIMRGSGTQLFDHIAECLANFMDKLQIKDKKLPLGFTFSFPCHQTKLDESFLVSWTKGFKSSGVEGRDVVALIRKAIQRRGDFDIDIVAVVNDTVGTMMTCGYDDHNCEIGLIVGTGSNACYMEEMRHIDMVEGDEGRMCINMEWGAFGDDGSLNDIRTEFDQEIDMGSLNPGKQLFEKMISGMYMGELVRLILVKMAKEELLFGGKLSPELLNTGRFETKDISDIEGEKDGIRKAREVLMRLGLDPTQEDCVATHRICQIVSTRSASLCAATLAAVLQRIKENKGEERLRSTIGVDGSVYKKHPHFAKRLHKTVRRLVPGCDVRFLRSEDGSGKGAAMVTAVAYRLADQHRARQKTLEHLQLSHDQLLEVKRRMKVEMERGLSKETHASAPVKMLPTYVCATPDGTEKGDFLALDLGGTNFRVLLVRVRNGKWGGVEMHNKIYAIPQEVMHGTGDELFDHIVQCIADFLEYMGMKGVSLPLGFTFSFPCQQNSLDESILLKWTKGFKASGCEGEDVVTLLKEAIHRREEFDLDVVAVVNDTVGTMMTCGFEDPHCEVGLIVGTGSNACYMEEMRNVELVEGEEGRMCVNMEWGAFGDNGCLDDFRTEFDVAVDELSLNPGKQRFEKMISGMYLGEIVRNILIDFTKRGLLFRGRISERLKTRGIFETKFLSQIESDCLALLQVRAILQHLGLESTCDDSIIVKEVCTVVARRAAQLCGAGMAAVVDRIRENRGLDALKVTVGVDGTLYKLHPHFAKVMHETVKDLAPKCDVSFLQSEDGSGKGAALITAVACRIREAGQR
Briefly: Effect on hexokinase-2 (unknown origin).

For experiment [6], the target named is T2, Hexokinase-4 (Rattus norvegicus). The experiment in a line: Activation of glucokinase in 0 to 5.6 mM glucose-stimulated Sprague-Dawley rat pancreatic islets assessed as increase in insulin secretion after 1 hr by ELISA relative to control. A general note: ELISA stands for enzyme-linked immunosorbent assay.
Experiment [7] concerns Mus musculus. Briefly: Antidiabetic activity in C57BL/6J mouse assessed as reduction of blood glucose level at 10 mg/kg, po after 60 mins by fasted glucose tolerance test. The class given is functional, organism-based. A digest of the protocol: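 Fasted glucose tolerance test in C57BL/6J mice. Animals were fasted and dosed orally, with no glucose challenge. Blood glucose was measured at 60 min.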

With `COC[C@H](C)Oc1cc(C#Cc2ccccc2OC)cc(C(=O)Nc2ccn(C)n2)c1`, the Activity in experiment [1] is 0.73 mM. Moreover, the fold change (FC) in experiment [2] came to 2.64.
Turning to `COC[C@H](C)Oc1cc(C#CCOC2CCCCO2)cc(C(=O)Nc2ccn(C)n2)c1` (stereo partly specified), the Activity in experiment [1] was determined as 0.55 mM. Moreover, the fold change (FC) in experiment [2] came out at 2.5.
Regarding `COCC#Cc1cc(O[C@@H](C)COC)cc(C(=O)Nc2ccn(C)n2)c1`, the Activity in experiment [1] is 4.04 mM. Further, in experiment [2], the fold change (FC) was 1.71.
For `COC[C@H](C)Oc1cc(C#Cc2cccc(NCCN3CCCCC3)c2)cc(C(=O)Nc2ccn(C)n2)c1`, the Activity in experiment [1] worked out at 0.61 mM. The fold change (FC) in experiment [2] came to 2.79.
`COCCNc1cccc(C#Cc2cc(O[C@@H](C)COC)cc(C(=O)Nc3ccn(C)n3)c2)c1`: in experiment [1], the Activity amounted to 1.23 mM. Moreover, the fold change (FC) in experiment [2] was determined as 2.18.
For the molecule `COC[C@H](C)Oc1cc(C#Cc2ccc3[nH]ccc3c2)cc(C(=O)Nc2ccn(C)n2)c1`, the Activity in experiment [1] stood at 0.46 mM. Also, the fold change (FC) in experiment [2] is 1.99.
On to `CCN(CC)c1cccc(C#Cc2cc(O[C@@H](C)COC)cc(C(=O)Nc3ccn(C)n3)c2)c1`, for which, in experiment [1], the Activity is 2.01 mM. The fold change (FC) in experiment [2] stood at 1.91.
Consider `COC[C@H](C)Oc1cc(C#Cc2cccc(N)c2)cc(C(=O)Nc2ccn(C)n2)c1`, for which the Activity result in the experiment on Mus musculus [3] was “Dose-dependent effect”; in experiment [1], 0.84 mM. Moreover, the outcome in experiment [4] and in experiment [5] was inactive. The values for the fold change (FC) in experiment [6] and in experiment [2] were 2.13 and 2.16, respectively.
Take `COC[C@H](C)Oc1cc(C#Cc2cccc(NCCN3CCOCC3)c2)cc(C(=O)Nc2ccn(C)n2)c1`: in experiment [1], the Activity stood at 0.55 mM. The fold change (FC) in experiment [2] came to 2.62.
On to `COC[C@H](C)Oc1cc(C#Cc2ccc3c(c2)OCO3)cc(C(=O)Nc2ccn(C)n2)c1`, for which, in experiment [1], the Activity was 2.13 mM. In experiment [2], the fold change (FC) stood at 2.64.
The corresponding values for `COC[C@H](C)Oc1cc(C#Cc2cccc(NCCn3ccnc3C)c2)cc(C(=O)Nc2ccn(C)n2)c1` are 0.9 mM and 2.36.
On the same counts, the results for `COC[C@H](C)Oc1cc(C#Cc2cccc(O)c2)cc(C(=O)Nc2ccn(C)n2)c1` are 1.37 mM and 1.57.
For `COC[C@H](C)Oc1cc(Oc2cnc(C(=O)N3CCC3)cn2)cc(C(=O)Nc2cnc(C)cn2)c1`, the result in the experiment with Mus musculus [7] was Active.
Regarding `COC[C@H](C)Oc1cc(C#Cc2cccc(OCCN3CCCCC3)c2)cc(C(=O)Nc2ccn(C)n2)c1`, the Activity in experiment [1] is 2.25 mM. In addition, the fold change (FC) in experiment [2] was determined as 2.36.
Take `COC[C@H](C)Oc1cc(C#CCN(C)C)cc(C(=O)Nc2ccn(C)n2)c1`: in experiment [1], the Activity turned out to be 5.51 mM. The fold change (FC) in experiment [2] came out at 1.31.
Turning to `COC[C@H](C)Oc1cc(C#Cc2cccc(N(C)C)c2)cc(C(=O)Nc2ccn(C)n2)c1`, the Activity in experiment [1] is 0.76 mM. Besides, the fold change (FC) in experiment [2] worked out at 2.43.
`COC[C@H](C)Oc1cc(C#Cc2cccc(NCCN(C)C)c2)cc(C(=O)Nc2ccn(C)n2)c1`: the Activity in experiment [1] amounted to 0.17 mM. Besides, in experiment [2], the fold change (FC) amounted to 2.03.
For the molecule `COC[C@H](C)Oc1cc(C#Cc2cccc(OC(C)C)c2)cc(C(=O)Nc2ccn(C)n2)c1`, in experiment [1], the Activity was 1.84 mM. In experiment [2], the fold change (FC) came to 2.03.
Regarding `COC[C@H](C)Oc1cc(C#Cc2cccc(OCCN3CCOCC3)c2)cc(C(=O)Nc2ccn(C)n2)c1`, the Activity in experiment [1] was 0.35 mM. For the same molecule, in experiment [2], the fold change (FC) was 1.89.
As to `COC[C@H](C)Oc1cc(C#CCNc2ncccn2)cc(C(=O)Nc2ccn(C)n2)c1`, in experiment [1], the Activity is 3.88 mM. For the same molecule, in experiment [2], the fold change (FC) was determined as 2.37.
As for `COC[C@H](C)Oc1cc(C#Cc2cccc(NCCN3CCCC3)c2)cc(C(=O)Nc2ccn(C)n2)c1`, the Activity in experiment [1] was 0.51 mM. Further, in experiment [2], the fold change (FC) came out at 2.83.
Regarding `COC[C@H](C)Oc1cc(C#Cc2ccc(N)cc2)cc(C(=O)Nc2ccn(C)n2)c1`, in experiment [1], the Activity amounted to 0.73 mM. Also, the fold change (FC) in experiment [2] is 2.05.
The corresponding values for `COC[C@H](C)Oc1cc(C#Cc2cccc(OCC#N)c2)cc(C(=O)Nc2ccn(C)n2)c1` are 0.95 mM and 1.75.
With `COC[C@H](C)Oc1cc(C#Cc2cccc(OCCN3CCCC3)c2)cc(C(=O)Nc2ccn(C)n2)c1`, in experiment [1], the Activity stood at 0.73 mM. The fold change (FC) in experiment [2] was 2.43.
